Results from ChEMBL document CHEMBL1149089, “Evaluation of potent and selective small-molecule antagonists for the CXCR2 chemokine receptor” (J Med Chem, 2004).

Columns and labels:
[1] = target: T1, C-X-C chemokine receptor type 1 (Homo sapiens, UniProt P25024); assay: Inhibition of binding of IL-8 to membranes of cloned CXC chemokine receptor 1 expressed in CHO Cells using [125I]IL-8 radioligand
T1 sequence (P25024 whole entry): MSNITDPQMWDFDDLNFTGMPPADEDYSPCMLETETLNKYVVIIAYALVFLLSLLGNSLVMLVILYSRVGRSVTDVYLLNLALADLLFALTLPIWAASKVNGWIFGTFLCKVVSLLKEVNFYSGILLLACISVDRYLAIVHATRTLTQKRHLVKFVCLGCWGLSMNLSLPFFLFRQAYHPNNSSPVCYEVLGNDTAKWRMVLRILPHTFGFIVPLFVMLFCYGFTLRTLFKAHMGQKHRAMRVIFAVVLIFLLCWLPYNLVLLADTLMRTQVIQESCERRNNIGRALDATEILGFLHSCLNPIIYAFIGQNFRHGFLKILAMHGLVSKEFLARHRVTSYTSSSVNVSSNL
How it was run: (§1)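 Membranes from CHO cells stably expressing CXCR1 or CXCR2; competition against radiolabeled human recombinant [125I]IL-8; IC50 given as mean ± SEM of three individual experiments.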

[2] = target: T2, C-X-C chemokine receptor type 2 (Homo sapiens, UniProt P25025); assay: Inhibition of binding of IL-8 to membranes of cloned CXC chemokine receptor 2 expressed in CHO Cells using [125I]IL-8 radioligand; how it was run: as §1
T2 sequence (P25025 whole entry): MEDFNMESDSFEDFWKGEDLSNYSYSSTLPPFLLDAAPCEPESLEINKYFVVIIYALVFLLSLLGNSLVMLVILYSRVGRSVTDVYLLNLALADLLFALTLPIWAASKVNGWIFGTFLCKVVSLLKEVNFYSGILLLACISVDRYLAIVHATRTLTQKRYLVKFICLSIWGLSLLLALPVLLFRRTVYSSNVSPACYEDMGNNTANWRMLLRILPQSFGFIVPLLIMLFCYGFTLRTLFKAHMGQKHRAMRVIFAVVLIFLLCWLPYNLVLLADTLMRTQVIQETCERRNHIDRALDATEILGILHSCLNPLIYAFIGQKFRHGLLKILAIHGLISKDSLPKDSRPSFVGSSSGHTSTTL

[3] = species: Homo sapiens; assay: Compound was evaluated for GROalpha-mediated calcium mobilization in human polymorphonuclear neutrophils(PMNs); format: functional
How it was run: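 Human neutrophils stimulated with GROα, the CXCR2-selective ligand; calcium mobilization measured; mean ± SEM of at least three separate determinations.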

[4] = tested on: Oryctolagus cuniculus; assay: Compound was evaluated for inhibition of topical model of delayed type hypersensitivity (DTH) at a dose of 1000 ug in rabbits; format: functional
How it was run: (§2)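 Rabbits sensitized by complete Freund's adjuvant injected in the nape of the neck; challenged intradermally 5 weeks later with tuberculin (10 units PPD). Compound in methanol (50 µL) or methanol vehicle applied topically to PPD sites 5 min after challenge and reapplied 4 h later. Skin-fold thickness at challenge site measured 48 h after challenge; % inhibition versus vehicle.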

[5] = tested on: Oryctolagus cuniculus; assay: Compound was evaluated for inhibition of topical model of delayed type hypersensitivity (DTH) at a dose of 62.5 ug in rabbits; format: functional; how it was run: as §2
[6] = tested on: Oryctolagus cuniculus; assay: Compound was evaluated for inhibition of topical model of delayed type hypersensitivity (DTH) at a dose of 500 ug in rabbits; format: functional
How it was run: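 Rabbits sensitized by complete Freund's adjuvant injection in the nape of the neck, then challenged intradermally 5 weeks later with tuberculin (10 units PPD). At 5 min post-challenge, compound in methanol (50 µL) or methanol vehicle was applied topically to PPD sites and reapplied 4 h later. Skin-fold thickness at the challenge site was read 48 h after PPD; % inhibition reported.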

Row | IC50 [1] [nM] | IC50 [2] [nM] | IC50 [3] [nM] | SMILES | Inhibition [4] [%] | Inhibition [5] [%] | Inhibition [6] [%]
1 | 46200 | 10900 | 13800 | O=C(Nc1ccccc1)Nc1cc([N+](=O)[O-])ccc1O |  |  | 
2 | 21000 | 200 | 120 | N#Cc1ccc(NC(=O)Nc2ccccc2)c(O)c1 | 21 |  | 
3 | 11100 | 57 | 7.5 | N#Cc1c(Cl)ccc(NC(=O)Nc2ccccc2Br)c1O |  | 3 | 
4 | 15100 | 25 | 53 | N#Cc1ccc(NC(=O)Nc2ccccc2Br)c(O)c1 |  |  | 31
5 | 18200 | 320 | 339 | O=C(Nc1ccccc1)Nc1ccc([N+](=O)[O-])cc1O |  |  | 
6 | 33200 | 860 | 511 | O=C(Nc1ccccc1)Nc1cccc([N+](=O)[O-])c1O |  |  | 

Row | SMILES | IC50 [1] [nM] | IC50 [2] [nM] | IC50 [3] [nM] | Inhibition [4] [%] | Inhibition [5] [%] | Inhibition [6] [%]
7 | N#Cc1ccc(NC(=O)Nc2ccccc2Br)c(O)c1Cl | 4200 | 22 | 2.6 |  |  | 
8 | N#Cc1ccc(NC(=O)Nc2ccccc2Br)c(O)c1Br | 2600 | 6 | 0.79 |  |  | 33
